Data reported in ChEMBL document CHEMBL1153722, “Design, synthesis, and characterization of peptide-based rab geranylgeranyl transferase inhibitors” (J Med Chem, 2009).
Square brackets hold non-standard residues; d marks the D form. Peptide text beside a SMILES is read from it. * marks the point of attachment. Hydrocinnamoyl = O=C(CCc1ccccc1)*; Myristoyl = CCCCCCCCCCCCCC(=O)*; Undecanoyl = CCCCCCCCCCC(=O)*; pGlu = O=C1CC[C@@H](C(=O)O)N1; Ac6c = NC1(C(=O)O)CCCCC1; Morpholide = C1CN(*)CCO1; Piperidide = C1CCN(*)CC1; Cbz = O=C(OCc1ccccc1)*; NHBn = c1ccc(CN*)cc1; NHPh = c1ccc(N*)cc1; NHOH = ON*

Organism: Rattus norvegicus
Test: Inhibition of rat recombinant Rab geranylgeranyltransferase at 100 uM in presence of canine Rab7 and rat REP1 NBD-FPP based continuous fluorimetric assay
How it was run: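 Continuous fluorometric assay in 96/384-well format: 3 μM Rab7, 3 μM REP1, 9 μM NBD-FPP and 400 nM RabGGTase, with or without inhibitor. […] IC50 was calculated from three independent measurements.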

SMILES	inhibition
NCCCC[C@H](NC(=O)CCc1ccccc1)C(=O)N[C@@H](Cc1c[nH]cn1)C(=O)N[C@@H](CO)C(=O)O (Hydrocinnamoyl-Lys-His-Ser-OH)	89%
C=CCOC(=O)[C@H](CO)NC(=O)CNC(=O)[C@H](Cc1ccccc1)NC(=O)c1coc(-c2ccccc2)n1	109%
CCCCCCCCCCC(=O)N[C@@H](Cc1ccc(O)cc1)C(=O)N[C@@H](Cc1c[nH]cn1)C(=O)N[C@@H](Cc1ccc(O)cc1)C(=O)NO (Undecanoyl-Tyr-His-Tyr-{NHOH})	88%
O=C(N[C@@H](Cc1ccc(O)cc1)C(=O)N[C@@H](Cc1ccc(O)cc1)C(=O)N[C@@H](Cc1ccc(O)cc1)C(=O)Nc1ccc(F)cc1F)c1ccc(F)cc1F	97%
C=CCCCCCCCCCOC(=O)[C@H](CO)NC(=O)[C@H](Cc1ccccc1)NC(=O)[C@H](CO)NC(=O)/C=C/c1ccc(F)cc1	87%
O=C(CNC(=O)[C@H](Cc1ccc(O)cc1)NC(=O)c1ccc(F)cc1F)N[C@@H](Cc1ccc(O)cc1)C(=O)O	90%
CCCCCCCCCCCCCCCC(=O)N[C@@H](Cc1ccc(O)cc1)C(=O)N[C@@H](Cc1ccc(O)cc1)C(=O)N[C@@H](Cc1ccc(O)cc1)C(=O)Nc1nccs1	83%
COC(=O)C1(NC(=O)[C@H](CCCCN)NC(=O)[C@H](CC(C)C)NC(=O)[C@@H]2CCC(=O)N2)CCCCC1 ([pGlu]LK[Ac6c]-OMe)	98%
COC(=O)[C@H](Cc1ccc(O)cc1)NC(=O)[C@H](Cc1ccc(O)cc1)NC(=O)[C@H](Cc1ccc(O)cc1)NC(=O)c1ccc(F)cc1F	79%
CC[C@H](C)[C@H](NC(=O)/C=C/c1ccc(F)cc1)C(=O)N[C@@H](C)C(=O)N[C@@H](CCC(N)=O)C(=O)Nc1ccc(F)c(Cl)c1	46%
C[C@H](NC(=O)[C@@H](NC(=O)c1ccc(-c2ccccc2)cc1)[C@@H](C)O)C(=O)N[C@@H](CCC(N)=O)C(=O)Nc1ccc(F)c(Cl)c1	100%
O=C(N[C@@H](CO)C(=O)N[C@@H](Cc1ccccc1)C(=O)N[C@@H](CO)C(=O)OCCCl)C(Br)C(Br)c1ccc(F)cc1 (stereo not given in full)	98%
CON(C)C(=O)[C@H](Cc1ccc(O)cc1)NC(=O)CNC(=O)[C@H](Cc1ccc(O)cc1)NC(=O)CCc1ccc(F)cc1	80%
O=C(CCc1ccc(F)cc1)N[C@@H](Cc1ccc(O)cc1)C(=O)NCC(=O)N[C@@H](Cc1ccc(O)cc1)C(=O)NC1CCCCC1	88%
C[C@H](NC(=O)[C@@H](NC(=O)c1ccc(-c2ccccc2)cc1)[C@@H](C)O)C(=O)N[C@@H](CCC(=O)O)C(N)=O	82%
COC(=O)[C@H](Cc1ccccc1)NC(=O)[C@H](CC(C)C)NC(=O)[C@@H]1CCCN1C(=O)/C=C/c1ccccc1	79%
O=C(CCc1ccc(F)cc1)N[C@@H](Cc1ccc(O)cc1)C(=O)NCC(=O)N[C@@H](Cc1ccc(O)cc1)C(=O)Nc1ccc(F)cc1	80%
O=C(CNC(=O)[C@H](Cc1c[nH]cn1)NC(=O)c1coc(-c2ccccc2)n1)N[C@@H](Cc1ccc(O)cc1)C(=O)O	99%
Nc1ccccc1NC(=O)[C@H](Cc1ccc(O)cc1)NC(=O)CCNC(=O)[C@H](Cc1c[nH]cn1)NC(=O)OCc1ccccc1	80%
CCCCCCCCCCC(=O)N[C@@H](Cc1ccc(O)cc1)C(=O)N[C@@H](Cc1c[nH]cn1)C(=O)N[C@@H](Cc1ccc(O)cc1)C(=O)OCCN	61%

SMILES	inhibition
CC(C)CCNC(=O)[C@H](CO)NC(=O)CNC(=O)[C@H](CO)NC(=O)/C=C/c1ccc(F)cc1	85%
CC(C)C[C@H](NC(=O)[C@H](CO)NC(=O)[C@H](Cc1ccccc1)NC(=O)/C=C/c1ccc(F)cc1)C(=O)O	71%
CCCCCCCCCCCCCC(=O)OC[C@H](NC(=O)[C@@H]1CCCN1C(=O)[C@H](CCC(N)=O)NC(=O)c1coc(-c2ccccc2)n1)C(=O)O	36%
C[C@@H](NC(=O)CCc1ccccc1)C(=O)N[C@@H](Cc1ccccc1)C(=O)N[C@@H](CCC(N)=O)C(N)=O	95%
NC(=O)CC[C@H](NC(=O)[C@H](Cc1ccccc1)NC(=O)[C@H](CO)NC(=O)CCc1ccccc1)C(=O)O (Hydrocinnamoyl-Ser-Phe-Gln-OH)	102%
O=C(CNC(=O)[C@H](Cc1c[nH]cn1)NC(=O)OCc1ccccc1)N[C@@H](Cc1ccc(O)cc1)C(=O)O (Cbz-His-Gly-Tyr-OH)	75%
O=C(CCc1ccccc1)N[C@@H](CO)C(=O)N[C@@H](Cc1ccccc1)C(=O)N[C@@H](CO)C(=O)N1CCCCC1 (Hydrocinnamoyl-Ser-Phe-Ser-Piperidide)	62%
O=C(N[C@@H](Cc1c[nH]cn1)C(=O)N[C@@H](Cc1ccc(O)cc1)C(=O)N[C@@H](Cc1ccccc1)C(=O)O)OCc1ccccc1OCc1ccccc1	15%
COC(=O)[C@H](CCC(=O)O)NC(=O)[C@H](C)NC(=O)[C@@H](NC(=O)c1ccc(-c2ccccc2)cc1)[C@@H](C)O	101%
CCCCCCCCCCC(=O)N[C@@H](Cc1c[nH]cn1)C(=O)N[C@@H](Cc1c[nH]cn1)C(=O)N[C@@H](Cc1ccc(O)cc1)C(=O)Nc1ccccn1	70%
NC(=O)CC[C@H](NC(=O)[C@H](Cc1ccccc1)NC(=O)CNC(=O)CCc1ccccc1)C(=O)Nc1ccccc1 (Hydrocinnamoyl-Gly-Phe-Gln-NHPh)	80%
CCCCCCCCCCCOc1ccc(C(=O)N[C@@H](Cc2ccc(O)cc2)C(=O)N[C@@H](Cc2ccc(O)cc2)C(=O)N[C@@H](Cc2ccc(O)cc2)C(N)=O)cc1	103%
CC(C)C[C@H](NC(=O)[C@H](CO)NC(=O)[C@H](Cc1ccccc1)NC(=O)c1ccc(-c2ccccc2)cc1)C(=O)OCCCl	53%
O=C(/C=C/c1ccccc1)N[C@@H](Cc1ccccc1)C(=O)N[C@@H](Cc1ccccc1)C(=O)N[C@@H](Cc1ccc(O)cc1)C(=O)NC1CCCCC1	71%
C[C@H](NC(=O)/C=C/c1ccc(F)cc1)C(=O)NCC(=O)N[C@@H](Cc1ccc(O)cc1)C(=O)NC1CCCCC1	11%
CC(C)C[C@H](NC(=O)c1coc(-c2ccccc2)n1)C(=O)NCC(=O)N[C@@H](Cc1c[nH]cn1)C(=O)Nc1ccc(F)cc1F	88%
NC(=O)CC[C@H](NC(=O)[C@H](Cc1ccccc1)NC(=O)CNC(=O)CCc1ccccc1)C(=O)NC1CCCCC1	50%
O=C(CNC(=O)c1csc(-c2ccc(C(F)(F)F)cc2)n1)N[C@@H](Cc1ccccc1)C(=O)N[C@@H](Cc1c[nH]cn1)C(=O)O	137%
O=C(CCc1ccc(F)cc1)N[C@@H](Cc1ccc(O)cc1)C(=O)NCC(=O)N[C@@H](Cc1ccc(O)cc1)C(=O)NCc1ccccc1	127%

More lines, now with the values ahead:

inhibition	SMILES
101%	COc1ccc(NC(=O)[C@H](CCC(N)=O)NC(=O)[C@H](Cc2ccccc2)NC(=O)[C@H](CO)NC(=O)CCc2ccccc2)cc1
86%	CCCCCCCCCCCOc1ccc(C(=O)N[C@@H](Cc2ccc(O)cc2)C(=O)N[C@@H](Cc2ccc(O)cc2)C(=O)N[C@@H](Cc2ccc(O)cc2)C(=O)N(C)CCc2ccccn2)cc1
56%	CCCCCCCCCCCOc1ccc(C(=O)N[C@@H](Cc2c[nH]cn2)C(=O)N[C@@H](Cc2ccc(O)cc2)C(=O)N[C@@H](Cc2ccccc2)C(=O)NC2CCCCC2)cc1
94%	O=C(CCc1ccccc1)N[C@@H](CO)C(=O)N[C@@H](Cc1ccccc1)C(=O)N[C@@H](CO)C(=O)N1CCOCC1 (Hydrocinnamoyl-Ser-Phe-Ser-Morpholide)
96%	CC(C)C[C@H](NC(=O)[C@H](COC(C)(C)C)NC(=O)[C@H](Cc1ccccc1)NC(=O)CCc1ccccc1)C(N)=O
77%	CC(=O)Nc1cc(C(=O)N2CCC[C@@H]2C(=O)N[C@@H](C(=O)N[C@@H](CCC(N)=O)C(=O)NN)C(C)C)ccc1[N+](=O)[O-]
84%	CON(C)C(=O)[C@H](Cc1ccc(O)cc1)NC(=O)CNC(=O)[C@H](Cc1ccc(O)cc1)NC(=O)c1ccc(F)cc1
92%	COC(=O)[C@H](CCC(N)=O)NC(=O)[C@H](Cc1ccccc1)NC(=O)CNC(=O)CCc1ccccc1 (Hydrocinnamoyl-Gly-Phe-Gln-OMe)
136%	C=CCOC(=O)[C@H](Cc1cn(C(c2ccccc2)(c2ccccc2)c2ccccc2)cn1)NC(=O)[C@H](Cc1ccccc1)NC(=O)CNC(=O)c1csc(-c2cccs2)n1
88%	CCCCCCCCCCCC(=O)N[C@@H](Cc1c[nH]cn1)C(=O)N[C@@H](Cc1c[nH]cn1)C(=O)N[C@@H](CO)C(=O)Nc1ccccc1N
90%	NC(=O)CC[C@H](NC(=O)[C@H](Cc1ccccc1)NC(=O)[C@H](CO)NC(=O)CCc1ccccc1)C(=O)Nc1ccccc1 (Hydrocinnamoyl-Ser-Phe-Gln-NHPh)
5%	C=CCCCCCCCCCOC(=O)[C@H](CO)NC(=O)CNC(=O)[C@H](Cc1ccccc1)NC(=O)c1coc(-c2ccccc2)n1
76%	CCCCCCCCCCCOc1ccc(C(=O)N[C@@H](Cc2c[nH]cn2)C(=O)N[C@@H](Cc2ccc(O)cc2)C(=O)N[C@@H](Cc2ccccc2)C(=O)Nc2nccs2)cc1
92%	CC[C@H](C)[C@H](NC(=O)c1ccc(-c2ccccc2)cc1)C(=O)N[C@@H](C(=O)N[C@@H](CCC(N)=O)C(=O)N1CCOCC1)C(C)C
93%	O=C(CCc1ccccc1)N[C@@H](CO)C(=O)NCC(=O)N[C@@H](CO)C(=O)Nc1ccccc1 (Hydrocinnamoyl-Ser-Gly-Ser-NHPh)
77%	C[C@H](NC(=O)[C@@H](NC(=O)c1ccc(-c2ccccc2)cc1)[C@@H](C)O)C(=O)N[C@@H](CCC(N)=O)C(=O)Nc1cccc(Br)n1
95%	CC(C)C[C@H](NC(=O)[C@@H]1CCC(=O)N1)C(=O)N[C@@H](CCCCN)C(=O)NC1(C(N)=O)CCCCC1 ([pGlu]LK[Ac6c]-NH2)
90%	O=C(CCc1ccccc1)N[C@@H](CO)C(=O)NCC(=O)N[C@@H](CO)C(=O)NCc1ccccc1 (Hydrocinnamoyl-Ser-Gly-Ser-NHBn)
102%	CON(C)C(=O)[C@H](CCC(N)=O)NC(=O)[C@H](Cc1ccccc1)NC(=O)[C@@H](NC(=O)C(Br)C(Br)c1ccccc1)[C@@H](C)O (stereo not given in full)
88%	CC(C)C[C@H](NC(=O)[C@H](COC(C)(C)C)NC(=O)[C@H](Cc1ccccc1)NC(=O)CCc1ccccc1)C(=O)O
95%	CCCCCCCCCCCCCC(=O)N[C@@H](Cc1ccc(O)cc1)C(=O)N[C@@H](Cc1ccc(O)cc1)C(=O)N[C@@H](Cc1ccc(O)cc1)C(=O)N1CCOCC1 (Myristoyl-Tyr-Tyr-Tyr-Morpholide)
